Assay results reported in ChEMBL document CHEMBL6134787, “Fexinidazole optimization: enhancing anti-leishmanial profile, metabolic stability and hERG safety” (RSC Med Chem, 2024).

Assays:
[1] = system: Leishmania amazonensis; experiment: Antileishmanial activity against wild type Leishmania amazonensis LV78 promastigotes […] assessed as inhibition of parasite growth incubated for 72 hrs by automatic microtiter plate reader analysis; format: functional, organism-based
In short: (§1)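 Promastigotes were grown in Schneider's medium (4 mM glutamine, gentamicin, 10% heat-inactivated FBS, pH 6.9, 27 °C). Cells were seeded at 1.5 × 10^5/well and exposed to a concentration series for 72 h at 27 °C.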

[2] = system: Leishmania braziliensis; experiment: Antileishmanial activity against wild type Leishmania braziliensis UA847 promastigotes […] assessed as inhibition of parasite growth incubated for 72 hrs by automatic microtiter plate reader analysis; format: functional, organism-based; in short: as §1
[3] = Hepatotoxicity against mouse TAMH cells assessed as cell viability at 62.5 uM incubated for 48 hrs by MTT assay; format: toxicity, cell-based; conditions: read-out: Activity
In short: (§2)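 TAMH mouse liver cells in FCS-free DMEM/F12 with 5% PANEXIN NTA, 10 mM nicotinamide and gentamicin. Seeded at 20 000/well and attached 24 h at 37 °C, 5% CO2. DMSO-diluted compounds were applied for 24 or 48 h. MTT was added for 4 h, formazan dissolved in DMSO and A570 read. Viability was background-corrected and expressed relative to DMSO controls; mean ± SD, ≥3 experiments.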

[4] = Metabolic stability in rat liver S9 fraction assessed as compound remaining at 20 uM measured after 32 mins in presence of NADP and GSH by HPLC analysis; format: ADME, subcellular; conditions: read-out: Stability
In short: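 Rat liver S9 (final 4 mg/mL) in 50 mM phosphate pH 7.4 with NADPH-regenerating system (0.3 mM NADP+, 5.3 mM glucose-6-phosphate, G6PDH), 10 mM MgCl2 and 5 mM EDTA. Pre-warmed 10 min at 37 °C, then 20 μM compound and 5.5 μM GSH added. Samples taken at 0, 16 and 32 min were quenched in ice-cold acetonitrile. HPLC (254/280 nm) peak area was expressed relative to 0 min.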

[5] = system: Leishmania major; experiment: Antileishmanial activity against wild type Leishmania major FV1 promastigotes […] assessed as inhibition of parasite growth incubated for 72 hrs by automatic microtiter plate reader analysis; format: functional, organism-based; in short: as §1
[6] = system: Leishmania amazonensis; experiment: Antileishmanial activity against wild type Leishmania amazonensis LV78 amastigotes infected in mouse peritoneal macrophage assessed as inhibition of parasite growth incubated for 72 hrs by giemsa staining based analysis; format: functional, organism-based
In short: (§3)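 Mouse peritoneal macrophages (1 × 10^5/well on coverslips, DMEM + 10% heat-inactivated FBS, penicillin/streptomycin) adhered overnight at 37 °C, 5% CO2. They were infected overnight with late-log promastigotes at a 20:1 parasite:macrophage ratio. Cells were then treated with compound for 72 h at 37 °C and Giemsa-stained. Amastigotes per 100 macrophages were counted to derive IC50; mean ± SD of 3–4 independent experiments.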

[7] = target: T1, hERG (KCNH2) (Homo sapiens, UniProt Q12809); experiment: Inhibition of human ERG stably overexpressed in HEK293 cells assessed as remaining activity at 25 uM incubated for 30 mins by FLIPR assay; format: toxicity, cell-based; conditions: HEK293 cells stably overexpressing hERG, read-out: Activity
T1 sequence (Q12809 whole entry): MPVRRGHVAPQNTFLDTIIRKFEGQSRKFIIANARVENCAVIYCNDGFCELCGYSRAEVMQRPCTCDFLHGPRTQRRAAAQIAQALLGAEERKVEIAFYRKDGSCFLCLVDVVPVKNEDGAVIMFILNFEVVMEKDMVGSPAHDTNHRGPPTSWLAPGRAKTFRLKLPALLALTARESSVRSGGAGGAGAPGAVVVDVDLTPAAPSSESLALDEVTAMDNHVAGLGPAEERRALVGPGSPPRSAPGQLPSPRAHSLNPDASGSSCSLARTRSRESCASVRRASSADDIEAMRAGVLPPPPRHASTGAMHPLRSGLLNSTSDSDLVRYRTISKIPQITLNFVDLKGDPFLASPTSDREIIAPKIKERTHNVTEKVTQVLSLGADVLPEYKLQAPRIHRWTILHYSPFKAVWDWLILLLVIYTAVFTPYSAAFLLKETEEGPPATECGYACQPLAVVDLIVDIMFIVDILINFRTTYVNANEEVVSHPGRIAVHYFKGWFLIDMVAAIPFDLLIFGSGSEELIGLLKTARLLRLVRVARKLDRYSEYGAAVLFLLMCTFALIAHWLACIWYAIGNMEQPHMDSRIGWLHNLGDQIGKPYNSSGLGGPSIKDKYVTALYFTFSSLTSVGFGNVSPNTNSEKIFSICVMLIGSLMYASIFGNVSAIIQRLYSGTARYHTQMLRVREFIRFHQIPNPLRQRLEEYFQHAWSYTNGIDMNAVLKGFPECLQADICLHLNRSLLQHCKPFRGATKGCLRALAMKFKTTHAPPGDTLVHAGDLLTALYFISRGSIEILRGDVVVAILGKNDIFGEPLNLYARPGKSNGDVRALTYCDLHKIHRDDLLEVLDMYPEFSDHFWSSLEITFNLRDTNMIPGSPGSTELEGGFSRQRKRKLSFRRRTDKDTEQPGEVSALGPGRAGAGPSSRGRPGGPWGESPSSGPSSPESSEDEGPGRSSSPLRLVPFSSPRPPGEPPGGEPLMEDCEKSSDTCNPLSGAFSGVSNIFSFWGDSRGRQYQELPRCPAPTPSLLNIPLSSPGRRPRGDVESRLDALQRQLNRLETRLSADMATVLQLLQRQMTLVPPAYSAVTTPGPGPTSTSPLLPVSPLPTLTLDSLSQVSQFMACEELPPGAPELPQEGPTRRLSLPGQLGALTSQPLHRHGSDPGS
In short: (§4)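 HEK-293 cells stably expressing hERG, seeded at 60 000/well and grown 24 h. Compounds were added in DMSO (final 0.5%) and incubated 30 min in the dark. After 20 s baseline, Tl+ stimulus (3 mM) was added and fluorescence (ex 485/em 535 nm) recorded for 2.5 min.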

[8] = system: RAW264.7; experiment: Cytotoxicity against mouse RAW264.7 cells assessed as inhibition of cell growth incubated for 72 hrs by MTS assay; format: functional, cell-based; conditions: RAW264.7, 72 h
In short: (§5)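 Cells in DMEM + 10% heat-inactivated FBS with penicillin/streptomycin at 37 °C, 5% CO2. They were seeded at 1 × 10^4/well and incubated with a concentration series for 72 h at 37 °C. Viability was read by MTS/PMS assay at 490 nm and IC50 derived.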

[9] = target: Voltage-gated inwardly rectifying potassium channel KCNH2 (Homo sapiens, UniProt Q12809); experiment: Inhibition of human ERG stably overexpressed in HEK293 cells incubated for 30 mins by FLIPR assay; format: toxicity, cell-based; conditions: for IC25: human, hek293, 0.5 h, time 30 min
Chain of Voltage-gated inwardly rectifying potassium channel KCNH2 (Q12809 whole entry): as above

[10] = target: T1, hERG (KCNH2); experiment: Inhibition of human ERG stably overexpressed in HEK293 cells assessed as remaining activity at 6 uM incubated for 30 mins by FLIPR assay; format: toxicity, cell-based; conditions: HEK293 cells stably overexpressing hERG, read-out: Activity; in short: as §4
[11] = system: Leishmania donovani; experiment: Antileishmanial activity against miltefosine resistant Leishmania donovani HU3MILR40 promastigotes […] assessed as inhibition of parasite growth incubated for 72 hrs by automatic microtiter plate reader analysis; format: functional, organism-based
In short: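 Promastigote (free parasite) assay: Schneider's Drosophila medium with 4 mM glutamine, 25 μg mL−1 gentamicin, 10% heat-inactivated FBS, pH 6.9, 27 °C. 1.5 × 10^5 promastigotes per well exposed to a concentration series for 72 h at 27 °C.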

[12] = Metabolic stability in rat liver microsome assessed as drug metabolism measured up to 32 mins in absence of inhibitor by HPLC analysis relative to control; conditions: liver microsomes, without inhibitor
[13] = Metabolic stability in rat liver microsome assessed as parent compound remaining at 50 degreeC measured after 32 mins after heat treatment by HPLC; conditions: liver microsomes, heat-treated
[14] = system: Leishmania braziliensis; experiment: Antileishmanial activity against wild type Leishmania braziliensis UA847 amastigotes infected in mouse peritoneal macrophage assessed as inhibition of parasite growth incubated for 72 hrs by giemsa staining based analysis; format: functional, organism-based; in short: as §3
[15] = Cytotoxicity against mouse peritoneal macrophage assessed as inhibition of cell growth incubated for 72 hrs by giemsa staining based analysis; format: toxicity; conditions: peritoneal macrophages
[16] = system: Leishmania donovani; experiment: Antileishmanial activity against wild type Leishmania donovani HU3 promastigotes […] assessed as inhibition of parasite growth incubated for 72 hrs by automatic microtiter plate reader analysis; format: functional, organism-based
[17] = Cytotoxicity against mouse L929 cells assessed as inhibition of cell growth incubated for 72 hrs by MTS assay; format: toxicity, cell-based; in short: as §5
[18] = Metabolic stability in rat liver microsome assessed as compound remaining at 20 uM measured after 32 mins in presence of NADP and GSH by HPLC analysis; format: ADME; conditions: liver microsomes, read-out: Stability
In short: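 Rat liver microsomes (final 2 mg/mL) in 50 mM phosphate pH 7.4 with 0.3 mM NADP+, 5.3 mM glucose-6-phosphate, G6PDH, 10 mM MgCl2 and 5 mM EDTA. 20 μM compound added at 37 °C. Aliquots at 0, 16 and 32 min were quenched in ice-cold acetonitrile and centrifuged. HPLC peak area at 254/280 nm was expressed relative to 0 min.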

[19] = Hepatotoxicity against human HepG2 cells assessed as cell viability at 62.5 uM incubated for 48 hrs by MTT assay; format: toxicity, cell-based; conditions: read-out: Activity
In short: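 HEP-G2 cells in RPMI 1640 + 10% heat-inactivated FBS, penicillin/streptomycin. Seeded at 15 000/well and attached 24 h at 37 °C, 5% CO2. Compounds were serially diluted in DMSO, with 24 or 48 h exposure. MTT (2.5 mg/mL solution) was added for 4 h, formazan dissolved in DMSO and A570 read. Viability was background-corrected against DMSO-treated cell controls; mean ± SD, ≥3 experiments.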

[20] = system: Leishmania donovani; experiment: Antileishmanial activity against miltefosine resistant Leishmania donovani HU3MILR40 amastigotes infected in mouse peritoneal macrophage assessed as inhibition of parasite growth incubated for 72 hrs by giemsa staining based analysis; format: functional, organism-based
In short: (§6)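 Mouse peritoneal macrophages in DMEM + 10% heat-inactivated FBS, penicillin/streptomycin; 1 × 10^5 cells per well on coverslips, adhered overnight at 37 °C, 5% CO2, non-adherent cells washed off. Infected overnight with late-log promastigotes at parasite:macrophage 40:1. Compound exposure 72 h at 37 °C; Giemsa stain, amastigotes per 100 macrophages counted, IC50 derived; means ± SD of 3–4 independent experiments.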

[21] = system: Leishmania donovani; experiment: Antileishmanial activity against wild type Leishmania donovani HU3 amastigotes infected in mouse peritoneal macrophage assessed as inhibition of parasite growth incubated for 72 hrs by giemsa staining based analysis; format: functional, organism-based; in short: as §6
[22] = Metabolic stability in rat liver microsome assessed as parent compound remaining at 50 degreeC measured after 16 mins after heat treatment by HPLC analysis; conditions: liver microsomes, heat-treated
[23] = Hepatotoxicity against mouse TAMH cells assessed as cell viability at 7.8 to 125 uM incubated for 24 to 48 hrs by MTT assay; format: toxicity, cell-based; conditions: dose lower 7.8 µM, time lower 24 hrs, dose upper 125 µM, time upper 48 hrs, read-out: Activity; in short: as §2

Row | Compound | IC50 [1] | IC50 [2] | remaining at 32 min, 20 µM [4] | IC50 [5] | IC50 [6] | IC50 [8] | IC25 [9] | IC50 [11] | metabolised at 32 min [12] | IC50 [14] | IC50 at 72 h [15] | IC50 [16] | IC50 at 72 h [17] | remaining at 32 min, 20 µM [18] | IC50 [20] | IC50 [21] | further results
1 | CSc1ccc(OCc2ncc([N+](=O)[O-])n2C)cc1 [FEXINIDAZOLE] | 7 µM | 3.9 µM | 73.4% | 1.9 µM | > 10 µM | > 100 µM | 8.6 µM | 5.5 µM | 100% | > 10 µM | > 82 µM | 3.3 µM | > 100 µM | 0% | > 10 µM | > 10 µM | viability at 48 h, 62.5 µM [3]: 90%; activity at 0.5 h, 25 µM [7]: 34%; IC50 [9]: ~10.7 µM; activity at 0.5 h, 6 µM [10]: 78%; remaining at 32 min [13]: 11%; viability at 48 h, 62.5 µM [19]: 95%
2 | CCc1ccc(OCc2ncc([N+](=O)[O-])n2C)cc1 | 4.5 µM | 3.9 µM | 96.4% | 1.4 µM | > 10 µM | > 68.5 µM | 14.9 µM | 5.3 µM | 100% | > 10 µM | > 100 µM | 5 µM | 71.8 µM | 0% | > 10 µM | > 10 µM | remaining at 16 min [22]: 16%; viability at up to 125 µM [23]: > 50%
